What was measured:
[1] = biological target: Acetylcholinesterase (Homo sapiens, UniProt P22303); assay: Inhibition of human recombinant AChE using acetylthiocholine iodide as substrate measured over 60 secs by Ellman assay
Method in brief: (§1)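 Dose-response Ellman assay on recombinant enzyme in 0.1 M phosphate pH 7.4 with 0.2 mM DTNB and 1 mM acetylthiocholine iodide. At least eight inhibitor concentrations were used, up to 1 mM, diluted from 100 mM DMSO stocks. Run manually at 30 °C with A412 read over 60 s. Activity is relative to uninhibited wells. IC50 was obtained by non-linear log[inhibitor] fitting from 2 replicates.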

[2] = Inhibition of Aedes aegypti recombinant AChE1 expressed in baculovirus infected insect Sf9 cells using acetylthiocholine iodide as substrate measured over 60 secs by Ellman assay; method in brief: as §1
[3] = biological target: Acetylcholinesterase (Anopheles gambiae) (UniProt Q869C3); assay: Inhibition of Anopheles gambiae recombinant AChE1 expressed in baculovirus infected insect Sf9 cells at 50 uM using acetylthiocholine iodide as substrate measured over 60 secs by Ellman assay relative to control
Method in brief: (§2)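 Single-concentration HTS with secreted, non-purified Sf-9-expressed mosquito AChE1 in growth medium. Assay in 0.1 M phosphate buffer pH 7.4 with 0.2 mM DTNB and 1 mM acetylthiocholine iodide. Compounds were tested at a final 50 µM from DMSO stocks. The A412 slope was read over 60 s. Activity was expressed relative to the mean of eight uninhibited control wells per plate.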

[4] = biological target: Acetylcholinesterase (Anopheles gambiae, UniProt Q869C3); assay: Inhibition of Anopheles gambiae recombinant AChE1 expressed in baculovirus infected insect Sf9 cells using acetylthiocholine iodide as substrate measured over 60 secs by Ellman assay; method in brief: as §1
[5] = Selectivity ratio of IC50 for human recombinant AChE to IC50 for Anopheles gambiae recombinant AChE1
[6] = Inhibition of Aedes aegypti recombinant AChE1 expressed in baculovirus infected insect Sf9 cells at 50 uM using acetylthiocholine iodide as substrate measured over 60 secs by Ellman assay relative to control; method in brief: as §2
[7] = Selectivity ratio of IC50 for human recombinant AChE to IC50 for Aedes aegypti recombinant AChE1
[8] = biological target: Acetylcholinesterase (Anopheles gambiae, UniProt Q869C3, G122S); assay: Inhibition of Anopheles gambiae recombinant AChE1 G122S mutant using acetylthiocholine iodide as substrate by Ellman assay; method in brief: as §1
[9] = biological target: T1, Acetylcholinesterase (Mus musculus, UniProt P21836); assay: Inhibition of mouse recombinant AChE using acetylthiocholine iodide as substrate measured over 60 secs by Ellman assay
T1 sequence (P21836 whole entry): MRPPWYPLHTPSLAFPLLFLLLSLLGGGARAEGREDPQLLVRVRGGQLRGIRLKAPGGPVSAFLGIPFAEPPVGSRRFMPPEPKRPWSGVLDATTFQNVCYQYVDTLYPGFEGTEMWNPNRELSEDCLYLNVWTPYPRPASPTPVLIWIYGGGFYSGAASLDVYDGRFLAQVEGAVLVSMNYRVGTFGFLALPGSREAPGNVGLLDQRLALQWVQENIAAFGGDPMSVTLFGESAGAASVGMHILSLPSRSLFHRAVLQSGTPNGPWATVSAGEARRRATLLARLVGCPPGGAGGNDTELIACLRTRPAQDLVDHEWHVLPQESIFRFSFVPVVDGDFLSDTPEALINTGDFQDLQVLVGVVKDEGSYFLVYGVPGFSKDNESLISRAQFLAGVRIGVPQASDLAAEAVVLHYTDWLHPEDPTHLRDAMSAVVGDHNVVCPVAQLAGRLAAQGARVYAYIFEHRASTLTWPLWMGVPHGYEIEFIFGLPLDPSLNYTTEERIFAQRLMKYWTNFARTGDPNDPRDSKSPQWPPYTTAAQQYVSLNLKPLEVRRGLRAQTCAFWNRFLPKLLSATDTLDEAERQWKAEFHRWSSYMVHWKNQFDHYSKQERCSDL

SMILES | IC50 [1] [µM] | IC50 [2] [µM] | inhibition [3] [%] | IC50 [4] [µM] | Ratio IC50 [5] | inhibition [6] [%] | Ratio IC50 [7] | IC50 [8] [µM] | IC50 [9] [µM]
O=C(COc1ccccc1)N1CCN(C2CCN(Cc3ccccc3)CC2)CC1 | 43 | 19 | 24 | 21 | 2 | 18 | 2 | – | –
CCSc1nc2sc3c(c2c(=O)n1-c1ccccc1)CCN(Cc1ccccc1)C3 | 5.1 | 8.8 | 94 | 8.3 | 0.6 | 93 | 0.6 | – | –
CCOc1ccc(-n2c(SCc3nc(-c4ccccc4C)no3)nnc2-c2ccccc2)cc1 | > 1000 | > 1000 | 63 | > 1000 | – | 1 | – | – | –
O=C(c1ccccc1F)N1CCN(C2CCN(Cc3ccccc3)CC2)CC1 | > 200 | 12 | 32 | 17 | > 12 | 33 | > 12 | – | –
COc1ccc(CN2CC=C(c3ccc(F)cc3)CC2)cc1OCc1ccccc1 | > 200 | > 100 | 86 | > 100 | – | 90 | – | – | –
CCN1CCN(C2CCN(C(=O)COc3ccc(-c4ccccc4)cc3)CC2)CC1 | 31 | 0.22 | 92 | 0.21 | – | 76 | – | 1.3 | 18
c1ccc(COc2ccc(CN3CCc4ccccc4C3)cc2)cc1 | > 200 | – | 41 | 2.9 | > 67 | 80 | > 67 | – | –
O=C(COc1ccc(Cl)cc1Cl)Nc1ccc(CN2CCCCC2)cc1 | – | 0.44 | 93 | 0.26 | – | 91 | – | 1.2 | –
Fc1ccccc1COc1ccccc1CNCCN1CCOCC1 | > 500 | > 500 | 23 | > 500 | – | 38 | – | – | –
O=S(=O)(NCCSc1nnc(-c2ccco2)n1-c1ccccc1)c1ccccc1 | > 1000 | > 1000 | 76 | > 1000 | – | 82 | – | – | –
